# Measured values published in ChEMBL document CHEMBL3046081, “Phytotoxic effect, uptake, and transformation of biochanin A in selected weed species” (J Agric Food Chem, 2012).
# Active and inactive are the calls of the source. The calls are words filed in the database; no cut-off is given here.
# Key:
# [1] = test system: Shoot; test: Drug metabolism in Echinochloa crus-galli (barnyard grass) shoot assessed as transformation to sissotrin at 400 uM after 14 days measured per gm of dry weight by LC-MS analysis; assay type: ADME; conditions: 336 h
# Summary of the method: (§1)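 Pregerminated seeds, 14 per container, transplanted onto 0.5% agar medium containing biochanin A. Grown at 24 ± 1 °C under a 16 h light/8 h dark photoperiod and harvested 14 days after transplanting. Roots and shoots collected separately, blotted, washed twice, then freeze-dried. Tissue extracted by ASE at 40 °C and analysed by LC-ESI-MS against commercial standards. Two replicates per treatment.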
# [2] = test system: Shoot; test: Drug metabolism in Geranium molle shoot assessed as transformation to p-coumaric acid at 400 uM after 14 days measured per gm of dry weight by LC-MS analysis; assay type: ADME; conditions: 336 h; summary of the method: as §1
# [3] = test system: Lolium perenne; test: Phytotoxicity against Lolium perenne (perennial ryegrass) assessed as root growth inhibition at 100 to 400 uM after 2 weeks by agar medium bioassay; assay type: functional, organism-based
# Summary of the method: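 Agar bioassay with eight biochanin A doses (0–400 µM). Seeds were pregerminated 48 h at room temperature, then 10 seedlings were placed per Petri dish and grown 2 weeks at 24 ± 1 °C under a 16 h light/8 h dark cycle. […]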
# [4] = test system: Leaf; test: Drug recovery in leaf of Secale cereale (rye) at 5 ng/g by LC-MS analysis
compound,measurement,setting,value
COc1ccc(-c2coc3cc(O)cc(O)c3c2=O)cc1 [BIOCHANIN],Drug metabolism,[1],0 µmol
same,Drug metabolism,[2],0.03 µmol
same,Activity,[3],inactive
same,Drug recovery,[4],93%
